Values after ≈ are worked out from the molar mass of the structure shown.
What was measured:
Enterococcus faecalis [1] = test: Antibacterial activity against vancomycin-resistant Enterococcus faecalis SR7914 after 20 hrs by broth microdilution method; format: functional; conditions: SR7914, 20 h
In short: (§1)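 MIC by broth microdilution following NCCLS guidance in cation-adjusted Mueller-Hinton broth. Compounds tested as serial 2-fold dilutions, tested up to 64 μg/mL. Each well inoculated with 5 × 10^4 CFU of the strain in 0.1 mL. Incubation at 35 °C for 20 h, after which the MIC was scored.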

Enterococcus faecium [2] = test: Antibacterial activity against vancomycin-resistant Enterococcus faecium SR7917 after 20 hrs by broth microdilution method; format: functional; conditions: SR7917, 20 h; in short: as §1
Enterococcus faecalis [3] = test: Antibacterial activity against Enterococcus faecalis ATCC 29212 after 20 hrs by broth microdilution method; format: functional; conditions: ATCC 29212, 20 h
In short: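 MIC by NCCLS broth microdilution in cation-adjusted Mueller-Hinton broth with serial 2-fold compound dilutions. Inoculum 5 × 10^4 CFU per strain in 0.1 mL. Incubated 35 °C for 20 h before scoring.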

[4] = target: T1, Phospho-N-acetylmuramoyl-pentapeptide-transferase (Bacillus subtilis (strain 168), UniProt Q03521); test: Inhibition of purified Bacillus subtilis MraY assessed as incorporation of MurNAc-[14C]pentapeptide into lipid 1 after 30 mins
T1 sequence (Q03521 whole entry): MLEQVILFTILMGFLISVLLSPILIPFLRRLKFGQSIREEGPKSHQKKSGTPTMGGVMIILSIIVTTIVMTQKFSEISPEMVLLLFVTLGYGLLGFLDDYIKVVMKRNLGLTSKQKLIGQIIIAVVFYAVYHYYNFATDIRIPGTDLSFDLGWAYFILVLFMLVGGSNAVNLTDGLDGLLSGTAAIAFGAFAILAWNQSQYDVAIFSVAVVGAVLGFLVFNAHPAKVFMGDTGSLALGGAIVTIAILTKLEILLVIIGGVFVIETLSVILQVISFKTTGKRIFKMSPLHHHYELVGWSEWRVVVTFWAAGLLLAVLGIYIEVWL
In short: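 Purified B. subtilis MraY. Final mix: 100 mM Tris-HCl pH 7.5, 40 mM MgCl2, 1.1 mM C55-P, 250 mM NaCl, 0.25 mM UDP-MurNAc-[14C]pentapeptide (337 Bq), 8.4 mM N-lauroyl sarcosine. Incubated 30 min at 37 °C. Substrate and lipid I separated by silica TLC and quantified by radioactivity scanning. IC50 calculated relative to an inhibitor-free control.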

Enterococcus faecium [5] = test: Antibacterial activity against Enterococcus faecium ATCC 19434 after 20 hrs by broth microdilution method; format: functional; conditions: ATCC 19434, 20 h; in short: as §1
Staphylococcus aureus [6] = test: Antibacterial activity against methicillin-resistant Staphylococcus aureus SR3637 after 20 hrs by broth microdilution method; format: functional; conditions: SR3637, 20 h; in short: as §1
Staphylococcus aureus [7] = test: Antibacterial activity against methicillin-susceptible Staphylococcus aureus ATCC 29213 after 20 hrs by broth microdilution method; format: functional; conditions: ATCC 29213, 20 h; in short: as §1
HepG2 = test: Cytotoxicity against human HepG2 cells after 48 hrs by WST-8 assay; format: cell-based; conditions: hepg2, 48 h

| SMILES | MIC (Enterococcus faecalis [1]) [µg/mL] | MIC (Enterococcus faecium [2]) [µg/mL] | MIC (Enterococcus faecalis [3]) [µg/mL] | IC50 [4] [nM] | MIC (Enterococcus faecium [5]) [µg/mL] | MIC (Staphylococcus aureus [6]) [µg/mL] | MIC (Staphylococcus aureus [7]) [µg/mL] | Activity (HepG2) |
| --- | --- | --- | --- | --- | --- | --- | --- | --- |
| CCCCCCCCCCCCN[C@H](C(=O)O)[C@H](O[C@@H]1O[C@H](CN)[C@@H](O)[C@H]1O)[C@H]1O[C@@H](n2ccc(=O)[nH]c2=O)[C@H](O)[C@@H]1O | 64 (≈ 104 µM) | 64 (≈ 104 µM) | 32 (≈ 51.9 µM) | 5000 | 64 (≈ 104 µM) | > 64 | > 64 | – |
| CC(C)[C@H](NC(=O)N[C@H](C(=O)N[C@@H](CCCCCCCc1ccc(-c2ccccc2)cc1)C(=O)NCCCN[C@H](C(=O)O)[C@H](O[C@@H]1O[C@H](CN)[C@@H](O)[C@H]1O)C1O[C@@H](n2ccc(=O)[nH]c2=O)[C@H](O)[C@@H]1O)[C@@H]1CCNC(=N)N1)C(=O)O (single isomer, unassigned) | 16 (≈ 14.4 µM) | 8 (≈ 7.21 µM) | 4 (≈ 3.6 µM) | – | 4 (≈ 3.6 µM) | 4 (≈ 3.6 µM) | 4 (≈ 3.6 µM) | Non-toxic |
| CCCCOc1ccc(-c2ccc(CC[C@@H](NC(=O)[C@@H](NC(=O)N[C@H](C(=O)O)C(C)C)[C@@H]3CCNC(=N)N3)C(=O)NCCCN[C@H](C(=O)O)[C@H](O[C@@H]3O[C@H](CN)[C@@H](O)[C@H]3O)C3O[C@@H](n4ccc(=O)[nH]c4=O)[C@H](O)[C@@H]3O)cc2)cc1 (single isomer, unassigned) | 64 (≈ 57.5 µM) | 8 (≈ 7.19 µM) | 32 (≈ 28.8 µM) | – | 4 (≈ 3.6 µM) | 64 (≈ 57.5 µM) | 64 (≈ 57.5 µM) | Non-toxic |
| CCCCCCOc1ccc(-c2ccc([C@H](NC(=O)[C@@H](NC(=O)N[C@H](C(=O)O)C(C)C)[C@@H]3CCNC(=N)N3)C(=O)NCCCN[C@H](C(=O)O)[C@H](O[C@@H]3O[C@H](CN)[C@@H](O)[C@H]3O)C3O[C@@H](n4ccc(=O)[nH]c4=O)[C@H](O)[C@@H]3O)cc2)cc1 (single isomer, unassigned) | 8 (≈ 7.19 µM) | 4 (≈ 3.6 µM) | 8 (≈ 7.19 µM) | – | 4 (≈ 3.6 µM) | 8 (≈ 7.19 µM) | 4 (≈ 3.6 µM) | Non-toxic |
| CCCCCCOc1ccc(-c2ccc([C@@H](NC(=O)[C@@H](NC(=O)N[C@H](C(=O)O)C(C)C)[C@@H]3CCNC(=N)N3)C(=O)NCCCN[C@H](C(=O)O)[C@H](O[C@@H]3O[C@H](CN)[C@@H](O)[C@H]3O)C3O[C@@H](n4ccc(=O)[nH]c4=O)[C@H](O)[C@@H]3O)cc2)cc1 (single isomer, unassigned) | 16 (≈ 14.4 µM) | 8 (≈ 7.19 µM) | 16 (≈ 14.4 µM) | – | 4 (≈ 3.6 µM) | 16 (≈ 14.4 µM) | 16 (≈ 14.4 µM) | Non-toxic |
| CC(C)C[C@@H](NC(=O)[C@@H](NC(=O)N[C@H](C(=O)O)C(C)C)[C@@H]1CCN=C(N)N1)C(=O)NCCCN[C@H](C(=O)O)[C@H](O[C@@H]1O[C@H](CN)[C@@H](O)[C@H]1O)C1O[C@@H](n2ccc(=O)[nH]c2=O)[C@H](O)[C@@H]1O (single isomer, unassigned) | > 64 | > 64 | > 64 | 90 | > 64 | > 64 | > 64 | – |
| CCCCCCCCCCCCCCC[C@H](NC(=O)[C@@H](NC(=O)N[C@H](C(=O)O)C(C)C)[C@@H]1CCN=C(N)N1)C(=O)NCCCN[C@H](C(=O)O)[C@H](O[C@@H]1O[C@H](CN)[C@@H](O)[C@H]1O)C1O[C@@H](n2ccc(=O)[nH]c2=O)[C@H](O)[C@@H]1O (single isomer, unassigned) | 4 (≈ 3.74 µM) | 2 (≈ 1.87 µM) | 4 (≈ 3.74 µM) | 330 | 4 (≈ 3.74 µM) | 4 (≈ 3.74 µM) | 2 (≈ 1.87 µM) | Non-toxic |
| CCCCCCCCCCCCCCC[C@@H](NC(=O)[C@@H](NC(=O)N[C@H](C(=O)O)C(C)C)[C@@H]1CCN=C(N)N1)C(=O)NCCCN[C@H](C(=O)O)[C@H](O[C@@H]1O[C@H](CN)[C@@H](O)[C@H]1O)C1O[C@@H](n2ccc(=O)[nH]c2=O)[C@H](O)[C@@H]1O (single isomer, unassigned) | 4 (≈ 3.74 µM) | 0.25 (≈ 0.234 µM) | 2 (≈ 1.87 µM) | 740 | 0.5 (≈ 0.467 µM) | 4 (≈ 3.74 µM) | 2 (≈ 1.87 µM) | Non-toxic |
| CC(C)[C@H](NC(=O)N[C@H](C(=O)N[C@H](CCCCCCCc1ccc(-c2ccccc2)cc1)C(=O)NCCCN[C@H](C(=O)O)[C@H](O[C@@H]1O[C@H](CN)[C@@H](O)[C@H]1O)C1O[C@@H](n2ccc(=O)[nH]c2=O)[C@H](O)[C@@H]1O)[C@@H]1CCNC(=N)N1)C(=O)O (single isomer, unassigned) | 16 (≈ 14.4 µM) | 4 (≈ 3.6 µM) | 8 (≈ 7.21 µM) | – | 4 (≈ 3.6 µM) | 16 (≈ 14.4 µM) | 8 (≈ 7.21 µM) | Non-toxic |
| CCCCOc1ccc(-c2ccc(CC[C@H](NC(=O)[C@@H](NC(=O)N[C@H](C(=O)O)C(C)C)[C@@H]3CCNC(=N)N3)C(=O)NCCCN[C@H](C(=O)O)[C@H](O[C@@H]3O[C@H](CN)[C@@H](O)[C@H]3O)C3O[C@@H](n4ccc(=O)[nH]c4=O)[C@H](O)[C@@H]3O)cc2)cc1 (single isomer, unassigned) | 64 (≈ 57.5 µM) | 32 (≈ 28.8 µM) | 16 (≈ 14.4 µM) | – | 16 (≈ 14.4 µM) | 32 (≈ 28.8 µM) | 16 (≈ 14.4 µM) | Non-toxic |
| CC(C)C[C@H](NC(=O)[C@@H](NC(=O)N[C@H](C(=O)O)C(C)C)[C@@H]1CCNC(=N)N1)C(=O)NCCCN[C@H](C(=O)O)[C@H](O[C@@H]1O[C@H](CN)[C@@H](O)[C@H]1O)[C@H]1O[C@@H](n2ccc(=O)[nH]c2=O)[C@H](O)[C@@H]1O [MURAMYCIN D2] | > 64 | > 64 | > 64 | 10 | > 64 | > 64 | > 64 | – |
| CN[C@H](CC(C)C)C(=O)N[C@H]1C(=O)N[C@@H](CC(N)=O)C(=O)N[C@H]2C(=O)N[C@H]3C(=O)N[C@H](C(=O)N[C@H](C(=O)O)c4cc(O)cc(O)c4-c4cc3ccc4O)[C@H](O)c3ccc(c(Cl)c3)Oc3cc2cc(c3O[C@@H]2O[C@H](CO)[C@@H](O)[C@H](O)[C@H]2O[C@H]2C[C@](C)(N)[C@H](O)[C@H](C)O2)Oc2ccc(cc2Cl)[C@H]1O [VANCOMYCIN] | > 64 | > 64 | 1 (≈ 0.69 µM) | – | – | – | – | – |

Reference: ChEMBL document CHEMBL1777703, “Synthesis and Biological Evaluation of Muraymycin Analogues Active against Anti-Drug-Resistant Bacteria” (ACS Med Chem Lett, 2010)
